Source: ChEMBL document CHEMBL3232915, “Discovery, optimization, and characterization of novel D2 dopamine receptor selective antagonists” (J Med Chem, 2014)

Experiments:
D(2) dopamine receptor [1] = biological target: T1, D(2) dopamine receptor (Homo sapiens, UniProt P14416); test: Antagonist activity at D2 receptor (unknown origin) expressed in Flp-In TREx 293 cells coexpressing chimeric Gqi5 protein assessed as calcium accumulation by Fluo-8AM dye based fluorescence analysis; assay type: functional, cell-based
D(2) dopamine receptor [2] = biological target: T1, D(2) dopamine receptor; test: Antagonist activity at ProLink-tagged D2 receptor (unknown origin) expressed in CHO cells assessed as inhibition of dopamine-stimulated beta-arrestin binding treated for 90 mins prior to dopamine challenge by PathHunter DiscoveRx assay; assay type: cell-based
D(3) dopamine receptor [3] = biological target: T2, D(3) dopamine receptor (Homo sapiens, UniProt P35462); test: Antagonist activity at ProLink-tagged D3 receptor (unknown origin) expressed in CHO cells assessed as inhibition of dopamine-stimulated beta-arrestin binding treated for 90 mins prior to dopamine challenge by PathHunter DiscoveRx assay; assay type: cell-based
D(2) dopamine receptor [4] = biological target: T1, D(2) dopamine receptor; test: Displacement of [3H]methylspiperone from human D2L receptor expressed in HEK cell membrane after 90 mins by scintillation counting analysis; assay type: cell membranes, HEK293
D(3) dopamine receptor [5] = biological target: T2, D(3) dopamine receptor; test: Displacement of [3H]methylspiperone from human D3 receptor expressed in HEK293 cell membrane after 90 mins by scintillation counting analysis; assay type: cell membranes
CHO = test: Ratio of AC50 for ProLink-tagged D3 receptor (unknown origin) expressed in CHO cells to AC50 for ProLink-tagged D2 receptor (unknown origin) expressed in CHO cells by beta-arrestin assay; assay type: cell-based; conditions: Homo sapiens
HEK293 = test: Ratio of Ki for human D3 receptor expressed in HEK293 cell membrane to Ki for human D2L receptor expressed in HEK cell membrane; assay type: cell-based
Method in brief: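 Competition binding with [3H]methylspiperone on membranes from stable HEK cells. […] Incubation 90 min at room temperature in EBSS with sodium metabisulfite, nonspecific binding with 4 µM (+)-butaclamol, then GF/C filtration and scintillation counting. Ki from IC50 via Cheng–Prusoff.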

Plasma [6] = test: Stability of the compound in human plasma assessed as compound remaining after 2 hrs; assay type: ADME, cell-free
Caco-2 [7] = test: Apparent permeability from apical to basolateral side in human Caco2 cells; assay type: ADME, cell-based
Caco-2 [8] = test: Apparent permeability from basolateral to apical side in human Caco2 cells; assay type: ADME, cell-based
Brain = test: Cmax in C57BL/6 mouse brain at 30 mg/kg, ip administered as single dose measured within 15 mins after drug challenge; assay type: ADME, organism-based; design: dose 30 mg/kg, route intraperitoneal; conditions: in vivo, 0.25 h
Method in brief: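 Male C57BL/6 mice (N = 3) got a single 30 mg/kg ip dose in 10% NMP + 20% PEG 400 + 70% of 25% HP-β-CD in water. Plasma and brain concentration–time profiles were measured.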

Liver = test: Intrinsic half-life in mouse liver microsomes; assay type: ADME
[9] = Aqueous kinetic solubility of the compound in PBS buffer; assay type: physicochemical
Plasma [10] = test: Stability of the compound in mouse plasma assessed as compound remaining after 2 hrs; assay type: ADME, cell-free

T1 sequence (P14416 whole entry): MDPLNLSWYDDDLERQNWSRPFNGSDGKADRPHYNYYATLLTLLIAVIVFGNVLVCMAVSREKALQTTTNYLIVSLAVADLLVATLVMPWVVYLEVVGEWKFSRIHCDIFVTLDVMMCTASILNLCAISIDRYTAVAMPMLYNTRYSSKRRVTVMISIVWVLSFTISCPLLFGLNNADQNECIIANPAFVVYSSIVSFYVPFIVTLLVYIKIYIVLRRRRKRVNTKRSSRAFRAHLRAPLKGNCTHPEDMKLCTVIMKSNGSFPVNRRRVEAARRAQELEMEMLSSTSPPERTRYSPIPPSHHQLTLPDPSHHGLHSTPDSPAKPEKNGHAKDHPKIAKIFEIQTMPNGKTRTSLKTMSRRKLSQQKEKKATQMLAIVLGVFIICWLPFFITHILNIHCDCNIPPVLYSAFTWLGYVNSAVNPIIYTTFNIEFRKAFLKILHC
T2 sequence (P35462 whole entry): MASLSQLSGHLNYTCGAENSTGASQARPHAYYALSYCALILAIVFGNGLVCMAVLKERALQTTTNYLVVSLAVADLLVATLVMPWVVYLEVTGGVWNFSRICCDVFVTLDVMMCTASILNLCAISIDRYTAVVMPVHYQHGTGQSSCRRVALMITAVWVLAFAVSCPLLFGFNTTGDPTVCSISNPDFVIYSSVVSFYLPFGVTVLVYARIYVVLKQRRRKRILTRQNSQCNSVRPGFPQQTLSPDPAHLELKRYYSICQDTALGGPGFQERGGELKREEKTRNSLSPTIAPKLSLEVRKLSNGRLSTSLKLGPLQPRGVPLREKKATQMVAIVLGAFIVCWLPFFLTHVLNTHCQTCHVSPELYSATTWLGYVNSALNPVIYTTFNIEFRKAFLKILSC

For `CCN1C(=O)c2ccccc2[S+]([O-])c2ccc(C(=O)N(C)Cc3ccc(OC)cc3)cc21` (racemic), the AC50 (D(2) dopamine receptor [1]) was over 77000 nM.

For `CCN1C(=O)c2ccccc2Sc2ccc(C(=O)NCc3ccc(OC)cc3)cc21`, the AC50 (D(2) dopamine receptor [1]) was 705 nM.

`CN1C(=O)c2ccccc2[S@@+]([O-])c2ccc(C(=O)NCCc3cccs3)cc21` gave an AC50 (D(2) dopamine receptor [1]) of over 77000 nM, an AC50 (D(2) dopamine receptor [2]) of over 77000 nM and an AC50 (D(3) dopamine receptor [3]) of over 77000 nM. It also gave a Ki (D(2) dopamine receptor [4]) of over 50000 nM and a Ki (D(3) dopamine receptor [5]) of over 50000 nM.

`CCN1C(=O)c2ccccc2[S@+]([O-])c2ccc(C(=O)N[C@H](C)c3ccc4ccccc4c3)cc21` showed an AC50 (D(2) dopamine receptor [1]) of 353 nM, an AC50 (D(2) dopamine receptor [2]) of 2890 nM and an AC50 (D(3) dopamine receptor [3]) of 32400 nM. For the same molecule, the Ki (D(2) dopamine receptor [4]) was 290 nM, the Ki (D(3) dopamine receptor [5]) was 3400 nM and the Ratio (CHO) was 11.2. For the same molecule, the Ratio Ki (HEK293) was 11.7.

Work on `CCN1C(=O)c2ccccc2[S+]([O-])c2ccc(C(=O)NCc3ccc(C)cc3)cc21` (racemic) yielded an AC50 (D(2) dopamine receptor [1]) of 177 nM.

In the case of `COc1ccc(CNC(=O)c2cccc(N3C(=O)c4ccccc4C3=O)c2)cc1`, the AC50 (D(2) dopamine receptor [1]) is reported as over 77000 nM.

With `CCN1C(=O)c2ccccc2[S+]([O-])c2ccc(C(=O)NCc3ccc4c(c3)OCO4)cc21` (racemic) the AC50 (D(2) dopamine receptor [1]) was 353 nM.

With `CN1C(=O)c2ccccc2[S+]([O-])c2ccc(C(=O)NCc3ccc(F)cc3)cc21` (racemic) the AC50 (D(2) dopamine receptor [1]) was 353 nM.

`CN1C(=O)c2ccccc2[S+]([O-])c2ccc(C(=O)NCc3ccccc3)cc21` (racemic) showed an AC50 (D(2) dopamine receptor [1]) of 223 nM.

Molecule `CN1C(=O)c2ccccc2[S@+]([O-])c2ccc(C(=O)NCCc3cccs3)cc21` has a Stability (Plasma [6]) of 98.4%, a Papp (Caco-2 [7]) of 18.8 ×10⁻⁶ cm/s and a Papp (Caco-2 [8]) of 23.8 ×10⁻⁶ cm/s. For the same molecule, the Cmax (Brain) was 4.19 µmol/kg, the t1/2 (Liver) was 24.7 min and the Ki (D(3) dopamine receptor [5]) was 4100 nM. It also gave a Kinetic_solubility [9] of 113.3 µM and a Stability (Plasma [10]) of 95.2%.

Work on `COc1ccc(CNC(=O)c2ccc3c(c2)C(=O)c2ccccc2C3=O)cc1` yielded an AC50 (D(2) dopamine receptor [1]) of over 77000 nM.

`CN1C(=O)c2ccccc2[S+]([O-])c2ccc(C(=O)Nc3ccccc3)cc21` (racemic) showed an AC50 (D(2) dopamine receptor [1]) of 1580 nM.

In the case of `CCN1C(=O)c2ccccc2[S+]([O-])c2ccc(C(=O)NCc3cccc(OC)c3)cc21` (racemic), the AC50 (D(2) dopamine receptor [1]) is reported as 112 nM.

`CN1C(=O)c2ccccc2[S+]([O-])c2ccc(C(=O)NCCc3cccs3)cc21` (racemic) showed an AC50 (D(2) dopamine receptor [1]) of 89 nM, an AC50 (D(2) dopamine receptor [2]) of 913 nM and an AC50 (D(3) dopamine receptor [3]) of 20400 nM. It also gave a Ki (D(2) dopamine receptor [4]) of 190 nM and a Ki (D(3) dopamine receptor [5]) of 9200 nM.

In the case of `CCN1C(=O)c2ccccc2[S@+]([O-])c2ccc(C(=O)NCc3ccc(F)cc3)cc21`, the AC50 (D(2) dopamine receptor [1]) is reported as 56 nM, the AC50 (D(2) dopamine receptor [2]) is reported as 576 nM and the AC50 (D(3) dopamine receptor [3]) is reported as 3240 nM. The Ki (D(2) dopamine receptor [4]) was 90 nM, the Ki (D(3) dopamine receptor [5]) was 230 nM and the Ratio (CHO) was 5.6. For the same molecule, the Ratio Ki (HEK293) was 2.6.

With `CCN(Cc1ccccc1)C(=O)c1ccc2c(c1)N(CC)C(=O)c1ccccc1[S+]2[O-]` (racemic) the AC50 (D(2) dopamine receptor [1]) was 56000 nM.

`CCN1C(=O)c2ccccc2[S+]([O-])c2ccc(C(=O)NCc3ccc(C#N)cc3)cc21` (racemic) gave an AC50 (D(2) dopamine receptor [1]) of 141 nM.

Work on `CCN1C(=O)c2ccccc2[S+]([O-])c2ccc(C(=O)NCc3ccc(SC)cc3)cc21` (racemic) yielded an AC50 (D(2) dopamine receptor [1]) of 223 nM.

Molecule `CN1C(=O)c2ccccc2[S+]([O-])c2ccc(C(=O)NCc3ccccn3)cc21` (racemic) has an AC50 (D(2) dopamine receptor [1]) of 11200 nM.

`CN1C(=O)c2ccccc2[S+]([O-])c2ccc(C(=O)NCc3cccnc3)cc21` (racemic) showed an AC50 (D(2) dopamine receptor [1]) of 281 nM.

For `CN1C(=O)c2ccccc2[S+]([O-])c2ccc(C(=O)NCCN3CCCC3)cc21` (racemic), the AC50 (D(2) dopamine receptor [1]) was 89 nM.

Work on `CCN1C(=O)c2ccccc2[S+]([O-])c2ccc(C(=O)NCc3ccc(F)cc3)cc21` (racemic) yielded an AC50 (D(2) dopamine receptor [1]) of 89 nM.

For `CN1C(=O)c2ccccc2[S+]([O-])c2ccc(C(=O)NCc3ccc(Br)cc3)cc21` (racemic), the AC50 (D(2) dopamine receptor [1]) was 71 nM.

In the case of `CCN1C(=O)c2ccccc2[S+]([O-])c2ccc(C(=O)OCc3ccc(OC)cc3)cc21` (racemic), the AC50 (D(2) dopamine receptor [1]) is reported as over 77000 nM.

In the case of `COc1ccc(CNC(=O)c2ccc3c(c2)NC(=O)c2ccccc2[S+]3[O-])cc1` (racemic), the AC50 (D(2) dopamine receptor [1]) is reported as 887 nM.

In the case of `COc1ccc(CNC(=O)c2ccc3c(c2)N(C)C(=O)c2ccccc2[S+]3[O-])cc1` (racemic), the AC50 (D(2) dopamine receptor [1]) is reported as 112 nM.
